From ChEMBL document CHEMBL4513216, “Probing the Open Global Health Chemical Diversity Library for Multistage-Active Starting Points for Next-Generation Antimalarials” (ACS Infect Dis, 2020)

Assay: Toxicity liver stage against HepG2, at 10uM
Assay type: cell-based
Design: test concentration 10 uM, cell line HepG2-A16-CD81EGFP
Settings: human, HepG2-A16-CD81EGFP cells; read-out: INHIBITION
Summary of the method: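 Uninfected HepG2-A16-CD81EGFP cells, 3 × 10^3 per well, 1536-well, plated on prespotted compound at 10 μM final, parasite-free screening media added to match infected plates; puromycin 10 μM positive, DMSO 0.5% negative; run in parallel with 48 h PbLuc assay at 37 °C, 5% CO2; viability by CellTiter-Glo luminescence, normalized to controls.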

| SMILES | cytotoxicity at 10 µM [%] |
| --- | --- |
| CC(C)COC(C)C(=O)NCCNS(C)(=O)=O (stereo not given) | -5.26 |
| O=C(CSc1nncs1)N1CCN(Cc2ccc(Cl)s2)CC1 | -4.14 |
| Fc1ccc2[nH]c(CO[C@H]3CN(CC4CC4)C[C@H]3F)nc2c1 | -2.74 |
| CN(C)C(=O)c1cc2ncc(C(=O)NC3CC3)cc2n1C | -0.931 |
| N#CCCN(CC1CCCO1)C(=O)c1ccc2nonc2c1 (stereo not given) | 1.35 |
| CC[S+](CC)[c-]1c(=O)[nH]c(=O)n(Cc2ccc(F)cc2)c1=O | 4.12 |
| CCOCCSc1nnc(-c2cn(CC)nc2OCC)n1C | -3.81 |
| O=C1CCC2(CCCN(C(=O)Cc3ccccc3)C2)N1 (stereo not given) | 8.18 |
| O=C(NC1CC1)N1C[C@H]2CN(c3ccccc3)C(=O)[C@H]2C1 | -1.13 |
| Cc1nc(-c2cc(C(=O)NCC(C)(C)CO)c3ccccn23)cs1 | 6.1 |
| COc1cc(N2C[C@@H]3COC[C@]3(C(=O)NCc3ccccn3)C2)ncn1 | 7.55 |
| CC(C)N(C)Cc1noc2c1CN(C(=O)c1cnccn1)CC2 | 4.44 |
| Cc1cc(CN2C[C@H]3CCC[C@@]3(COCC(=O)N3CCCC3)C2)no1 | 8.31 |
| CN(C)Cc1cc(=O)n2c(n1)CN(CC1CC1)CCC2 | 5.71 |
| CCO[C@@H]1CC[C@H]2[C@H]1OCCN2S(=O)(=O)C1CC1 | 5.64 |
| Cc1ccc(Cn2c(=O)[nH]c3csnc3c2=O)cc1 | 2.93 |
| O=C(NCCN1CCNCC1)c1c(O)c2ccccc2[nH]c1=O | 21 |
| Cc1ccc(C(=O)Nc2nn[nH]n2)s1 | -0.246 |
| CN1CC(Oc2ccccc2)=NC(SCC(=O)c2ccccc2)=N1 | -6.17 |
| Cc1nc(N2CCCCC2)ncc1-c1cc(O)[nH]n1 | 2.76 |
| COc1ccc2c(c1)CC(C1CCOCC1)N(C(=O)c1ccn(C)n1)C2 (stereo not given) | 1.78 |
| CC(C)c1cc(C(=O)N2CCC3(CCc4ccccc4C(=O)N3)C2)no1 (stereo not given) | 6.83 |
| CCc1nccn1CCC(=O)N1CCCC1c1cncc(NC)n1 (stereo not given) | 3.53 |
| O=c1[nH]cc(N2CCCCC2)c(=O)[nH]1 | 5.55 |
| Cc1ccsc1CN(CCCN(C)C)Cc1ccccn1 | -4.11 |
| CCc1nnc2n1CCN(C(C(=O)NC1CC1)c1ccc(F)cc1)C2 (stereo not given) | 2.16 |
| CC1COCCN1C(=O)c1ccc(=O)n(Cc2ccccc2)n1 (stereo not given) | -1.19 |
| CCOc1ccc(NC(=O)NC2CCc3[nH]ncc3C2)cn1 (stereo not given) | 3.95 |

| SMILES | cytotoxicity at 10 µM [%] |
| --- | --- |
| FC(F)(F)c1nc(NC2CCc3ncnn3C2)c2ccccc2n1 (stereo not given) | -2.99 |
| Cc1ccc(S(=O)(=O)Nc2cccnc2O)cc1C | 3.33 |
| COc1cccc(CNC(=O)CCOc2ccccc2C)c1 | -1.2 |
| CCNc1cc2c(nn1)CCN(C(=O)Cc1ccc3c(c1)CCO3)C2 | 1.42 |
| COCc1cccc(C(=O)N2CCCC2)c1 | -1.7 |
| O=C(c1ccc(SC(F)F)cc1)N1CCOCC1c1ncon1 (stereo not given) | 4.79 |
| Cc1nnc(NC(=O)NCC(C)N2CCOCC2)s1 (stereo not given) | -10.6 |
| CCN(c1ccc(C(=O)Nc2c(C)nn(C(C)C)c2C)cc1)C(C)C | -2.92 |
| CN1CC(Nc2nc3c(cnn3-c3ccccc3)c(=O)[nH]2)CCC1=O (stereo not given) | -2.75 |
| CCC(=O)N1CCCN(Cc2cc(F)cc(Br)c2)CC1 | 10.3 |
| NC(=O)C1=NC2=NS(=O)(=O)c3ccccc3N2N1Cc1ccc(Br)cc1 | 8.34 |
| CC(=O)c1csc(-c2csc(Cn3ccc(=O)[nH]c3=O)n2)c1 | 5.39 |
| CCC(=O)NC1CCCN(Cn2nc(C(C)(C)C)ccc2=O)C1 (stereo not given) | -1.69 |
| CCc1nnc(C(C)N2CCc3cncnc3C2)o1 (stereo not given) | 7.49 |
| CCC(C)CS(=O)(=O)NC(=O)C1CC1 (stereo not given) | -4.69 |
| Cc1cccc(C2(CNC(=O)C(C)S(C)(=O)=O)CCCC2)c1 (stereo not given) | -2.76 |
| Cc1noc(C)c1CN(C)C(=O)C1(NS(C)(=O)=O)CCCCC1 | -11.3 |
| Cc1nnc(SCCC(=O)N(C)Cc2ccc(F)cc2F)[nH]1 | 5.21 |
| Cc1csc(CNC(=O)NCC2(c3ccc4c(c3)OCO4)CC2)n1 | 0.0902 |
| Cc1cc(CN2CCN(c3ccnc(-c4ccccc4)n3)CC2)no1 | -8.92 |
| CCC(=O)N1CCC(NC(=O)c2cccc(-n3ccnc3)c2)C1 (stereo not given) | 8.96 |
| Cc1cc(CNC(=O)N2CCc3ccccc3C2CO)c(C)o1 (stereo not given) | 7.44 |
| O=C(NCCN1CCOCC1)NCc1ncc(-c2ccccc2)o1 | 1.26 |
| COc1cc(CNC(=O)NCCCF)cc(Br)c1OC | 11.4 |
| CCn1cc(C(=O)NC2CCN(S(C)(=O)=O)CC2)c2ccccc21 | 0.95 |
| Cn1cc(NC(=O)Cn2c(CS(C)(=O)=O)nc3ccccc32)cn1 | 1.31 |
| COc1ccc(C2CCCN2C(=O)CCNc2ncccn2)cc1 (stereo not given) | -13.9 |
